ChEMBL document CHEMBL1125832, “Synthesis and dopaminergic activity of 3-substituted 1-(aminomethyl)-3,4-dihydro-5,6-dihydroxy-1H-2-benzopyrans: characterization of an auxiliary binding region in the D1 receptor” (J Med Chem, 1991)

What was measured:
[1] = biological target: T1, Adrenergic receptor alpha-1 (Rattus norvegicus, UniProt P15823+P23944+P43140); test: Binding affinity towards alpha-1 adrenergic receptor using [3H]prazosin as radioligand in competitive binding assay; type: protein assay
T1 sequence (P15823 whole entry): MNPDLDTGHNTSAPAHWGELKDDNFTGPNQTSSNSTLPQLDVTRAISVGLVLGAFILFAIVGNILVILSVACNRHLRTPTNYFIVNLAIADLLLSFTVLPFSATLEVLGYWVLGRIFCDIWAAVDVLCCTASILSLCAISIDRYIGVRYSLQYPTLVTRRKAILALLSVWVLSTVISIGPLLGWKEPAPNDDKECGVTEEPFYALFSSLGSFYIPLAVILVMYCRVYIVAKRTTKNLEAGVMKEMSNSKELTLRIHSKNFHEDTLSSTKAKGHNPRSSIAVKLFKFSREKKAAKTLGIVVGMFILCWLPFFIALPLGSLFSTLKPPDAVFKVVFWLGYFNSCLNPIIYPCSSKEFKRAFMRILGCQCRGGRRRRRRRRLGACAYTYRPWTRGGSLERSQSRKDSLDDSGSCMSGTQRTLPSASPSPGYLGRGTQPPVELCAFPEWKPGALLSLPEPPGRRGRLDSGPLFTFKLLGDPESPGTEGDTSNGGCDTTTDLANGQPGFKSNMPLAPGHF
T1 sequence (P23944 whole entry): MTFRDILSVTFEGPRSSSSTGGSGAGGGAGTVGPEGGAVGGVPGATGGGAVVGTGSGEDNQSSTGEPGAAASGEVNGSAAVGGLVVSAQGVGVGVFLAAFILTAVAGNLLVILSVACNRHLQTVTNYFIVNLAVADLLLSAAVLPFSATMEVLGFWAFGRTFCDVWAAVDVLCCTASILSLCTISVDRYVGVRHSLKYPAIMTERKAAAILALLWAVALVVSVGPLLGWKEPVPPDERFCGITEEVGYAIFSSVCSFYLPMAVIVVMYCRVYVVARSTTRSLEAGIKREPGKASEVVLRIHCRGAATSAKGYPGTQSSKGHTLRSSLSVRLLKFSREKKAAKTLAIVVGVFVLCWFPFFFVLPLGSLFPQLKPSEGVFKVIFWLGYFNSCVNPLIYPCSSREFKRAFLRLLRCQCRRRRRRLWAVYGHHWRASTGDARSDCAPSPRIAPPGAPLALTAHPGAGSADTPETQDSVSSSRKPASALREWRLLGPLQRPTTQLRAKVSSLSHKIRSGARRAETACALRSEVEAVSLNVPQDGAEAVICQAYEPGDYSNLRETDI
T1 sequence (P43140 whole entry): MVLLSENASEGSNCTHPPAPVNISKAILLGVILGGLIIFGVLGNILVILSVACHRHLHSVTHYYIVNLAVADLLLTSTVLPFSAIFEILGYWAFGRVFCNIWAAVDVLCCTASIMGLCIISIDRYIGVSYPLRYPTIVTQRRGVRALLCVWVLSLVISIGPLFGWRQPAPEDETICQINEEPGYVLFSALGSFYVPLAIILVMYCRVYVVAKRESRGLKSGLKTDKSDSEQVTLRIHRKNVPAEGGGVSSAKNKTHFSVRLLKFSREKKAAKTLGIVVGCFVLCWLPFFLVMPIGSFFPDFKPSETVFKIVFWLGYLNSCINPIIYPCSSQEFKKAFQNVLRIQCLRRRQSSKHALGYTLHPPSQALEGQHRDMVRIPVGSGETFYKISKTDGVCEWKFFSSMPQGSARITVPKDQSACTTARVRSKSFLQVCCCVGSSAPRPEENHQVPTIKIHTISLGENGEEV
How it was run: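 Frozen rat cortex membranes (300g then 48000g spins) in Tris pH 7.4 buffer with salts and ascorbate. [3H]prazosin at 1.0 nM final; nonspecific binding with 10 μM phentolamine. Incubated 45 min at 37 °C, then filtered. Ki via Cheng-Prusoff.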

[2] = biological target: Beta-1 adrenergic receptor (Rattus norvegicus, UniProt P18090); test: Binding affinity towards beta-1 adrenergic receptor using [3H]iodocyanopindolol as radioligand in competitive binding assay; settings: in the assay text read “[125I]iodocyanopindolol” for “[3H]iodocyanopindolol”
How it was run: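 β-adrenergic sites in rat striatal membranes. Label [125I]iodocyanopindolol at 50 pM final; nonspecific binding with 10 μM propranolol. Incubated 1 h at 37 °C, then filtered. Ki via Cheng-Prusoff.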

Chain of Beta-1 adrenergic receptor (P18090 whole entry): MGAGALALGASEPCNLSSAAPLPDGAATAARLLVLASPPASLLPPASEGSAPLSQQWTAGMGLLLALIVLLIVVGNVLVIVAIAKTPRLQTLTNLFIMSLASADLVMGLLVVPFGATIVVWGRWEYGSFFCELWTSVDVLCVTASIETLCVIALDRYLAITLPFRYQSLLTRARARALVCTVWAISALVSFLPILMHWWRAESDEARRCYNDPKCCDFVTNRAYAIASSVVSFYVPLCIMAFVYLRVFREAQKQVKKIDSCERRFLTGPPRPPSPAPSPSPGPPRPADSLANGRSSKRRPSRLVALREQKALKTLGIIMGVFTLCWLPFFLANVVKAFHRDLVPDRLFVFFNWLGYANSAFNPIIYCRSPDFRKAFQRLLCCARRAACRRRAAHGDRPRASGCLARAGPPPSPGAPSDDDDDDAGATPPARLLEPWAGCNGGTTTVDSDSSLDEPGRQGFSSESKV

Row | Ki [1] | Ki [2] | SMILES
1 | > 10 µM | > 10 µM | NC[C@@H]1OC(C2CCCCC2)Cc2c1ccc(O)c2O (some centres not stated)
2 | > 10 µM | > 10 µM | C=CCNC[C@@H]1OC(C2CCCCC2)Cc2c1ccc(O)c2O (some centres not stated)
3 | > 10 µM | > 10 µM | CC(C)(C)C1Cc2c(ccc(O)c2O)[C@H](CN)O1 (some centres not stated)
4 | 10.8 µM | > 10 µM | NC[C@@H]1OC(c2ccccc2)Cc2c1ccc(O)c2O (some centres not stated)
5 | > 10 µM | > 10 µM | NC[C@@H]1O[C@H](c2ccccc2)Cc2c1ccc(O)c2O
6 | 6.06 µM | > 10 µM | NC[C@H]1O[C@@H](c2ccccc2)Cc2c1ccc(O)c2O
